In brackets after ≈: the same amount, converted by molar mass.
Columns and labels:
Mus musculus [1] = assay: Analgesic activity in mouse assessed as inhibition of hind paw lick at 100 mg/kg, ip by hot plate test; format: functional; conditions: route intraperitoneal
Staphylococcus aureus = assay: Antibacterial activity against Staphylococcus aureus ATCC 29213 after 24 hrs by broth microdilution test; format: functional; conditions: ATCC 29213, 24 h
In short: (§1)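 NCCLS broth microdilution in Mueller-Hinton broth with an inoculum of 5 × 10^5 cfu/mL. Compounds were dissolved in DMSO, diluted in sterile water, and tested as twofold dilutions from 512 to 0.5 µg/mL. Plates were incubated at 35 °C for 24 h. MIC is the lowest concentration preventing visible growth.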

Escherichia coli = assay: Antibacterial activity against Escherichia coli ATCC 25922 after 24 hrs by broth microdilution test; format: functional; conditions: ATCC 25922, 24 h; in short: as §1
Mus musculus [2] = assay: Antiinflammatory activity against carrageenan-induced hind paw oedema in mouse assessed as swelling thickness at 50 mg/kg, po after 360 mins; format: functional
In short: (§2)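 Fasted mice (n = 5–6) were dosed orally with the sample in 0.5% CMC/water. One hour later, carrageenan (0.5 mg/25 µl in 154 mM saline) was injected subplantar into the right hind paw. The right-minus-left footpad thickness difference was measured with dial gauge callipers every 90 min over 6 h. Inhibition % is calculated versus vehicle control; mean ± SEM, Student's t test.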

Mus musculus [3] = assay: Antiinflammatory activity against carrageenan-induced hind paw oedema in mouse assessed as inhibition of swelling thickness at 100 mg/kg, po after 180 mins; format: functional; conditions: 3 h; in short: as §2
Pichia kudriavzevii = assay: Antifungal activity against Candida krusei ATCC 6258 after 48 hrs by broth microdilution test; format: functional; conditions: ATCC 6258, 48 h
In short: (§3)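 Yeasts tested by NCCLS M27-A broth microdilution in RPMI 1640 (with L-glutamine, without sodium bicarbonate) with an inoculum of 0.5–2.5 × 10^3 cfu/mL. Compounds were prepared from DMSO solution diluted in water as twofold dilutions from 512 to 0.5 µg/mL. Plates were incubated at 35 °C for 48 h. MIC is the lowest concentration giving no visible growth.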

Mus musculus [4] = assay: Toxicity in mouse assessed as ulceration effect at 200 mg/kg; format: functional, organism-based; set-up: dose 200 mg/kg
In short: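 Mice given 200 mg/kg orally in the carrageenan oedema study were killed under deep ether anaesthesia 6 h after treatment. Stomachs were opened along the greater curvature and examined under a dissecting microscope for lesions or bleeding. Result is expressed as the ratio of ulcerated animals per group.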

Pseudomonas aeruginosa = assay: Antibacterial activity against Pseudomonas aeruginosa ATCC 27853 after 24 hrs by broth microdilution test; format: functional; conditions: ATCC 27853, 24 h; in short: as §1
Mus musculus [5] = assay: Antiinflammatory activity against carrageenan-induced hind paw oedema in mouse assessed as inhibition of swelling thickness at 200 mg/kg, po after 180 mins; format: functional; conditions: 3 h; in short: as §2
Mus musculus [6] = assay: Antiinflammatory activity against carrageenan-induced hind paw oedema in mouse assessed as swelling thickness at 100 mg/kg, po after 270 mins; format: functional; in short: as §2
Mus musculus [7] = assay: Antiinflammatory activity against carrageenan-induced hind paw oedema in mouse assessed as swelling thickness at 50 mg/kg, po after 270 mins; format: functional; in short: as §2
Mus musculus [8] = assay: Antiinflammatory activity against carrageenan-induced hind paw oedema in mouse assessed as inhibition of swelling thickness at 50 mg/kg, po after 90 mins; format: functional; conditions: 1.5 h; in short: as §2
Candida parapsilosis = assay: Antifungal activity against Candida parapsilosis ATCC 22019 after 48 hrs by broth microdilution test; format: functional; conditions: Lodderomyces parapsilosis, ATCC 22019, 48 h; in short: as §3
Enterococcus faecalis = assay: Antibacterial activity against Enterococcus faecalis ATCC 29212 after 24 hrs by broth microdilution test; format: functional; conditions: ATCC 29212, 24 h; in short: as §1
Mus musculus [9] = assay: Antiinflammatory activity against carrageenan-induced hind paw oedema in mouse assessed as swelling thickness at 50 mg/kg, po after 180 mins; format: functional; in short: as §2
Candida albicans = assay: Antifungal activity against Candida albicans ATCC 90028 after 48 hrs by broth microdilution test; format: functional; conditions: ATCC 90028, 48 h; in short: as §3
Mus musculus [10] = assay: Antiinflammatory activity against carrageenan-induced hind paw oedema in mouse assessed as inhibition of swelling thickness at 100 mg/kg, po after 360 mins; format: functional; conditions: 6 h; in short: as §2
Mus musculus [11] = assay: Analgesic activity in mouse assessed as inhibition of acetic acid induced-abdominal writhing at 100 mg/kg, ip by Koster test; format: functional; conditions: Abdomen, route intraperitoneal
Mus musculus [12] = assay: Antiinflammatory activity against carrageenan-induced hind paw oedema in mouse assessed as inhibition of swelling thickness at 200 mg/kg, po after 270 mins; format: functional; conditions: 4.5 h; in short: as §2
Mus musculus [13] = assay: Antiinflammatory activity against carrageenan-induced hind paw oedema in mouse assessed as swelling thickness at 200 mg/kg, po after 360 mins; format: functional; in short: as §2
Mus musculus [14] = assay: Antiinflammatory activity against carrageenan-induced hind paw oedema in mouse assessed as inhibition of swelling thickness at 100 mg/kg, po after 90 mins; format: functional; conditions: 1.5 h; in short: as §2
Mus musculus [15] = assay: Antiinflammatory activity against carrageenan-induced hind paw oedema in mouse assessed as swelling thickness at 50 mg/kg, po after 90 mins; format: functional; in short: as §2
Mus musculus [16] = assay: Antiinflammatory activity against carrageenan-induced hind paw oedema in mouse assessed as inhibition of swelling thickness at 200 mg/kg, po after 90 mins; format: functional; conditions: 1.5 h; in short: as §2
Mus musculus [17] = assay: Antiinflammatory activity against carrageenan-induced hind paw oedema in mouse assessed as inhibition of swelling thickness at 100 mg/kg, po after 270 mins; format: functional; conditions: 4.5 h; in short: as §2
Mus musculus [18] = assay: Antiinflammatory activity against carrageenan-induced hind paw oedema in mouse assessed as swelling thickness at 100 mg/kg, po after 360 mins; format: functional; in short: as §2
Mus musculus [19] = assay: Antiinflammatory activity against carrageenan-induced hind paw oedema in mouse assessed as inhibition of swelling thickness at 200 mg/kg, po after 360 mins; format: functional; conditions: 6 h; in short: as §2
Mus musculus [20] = assay: Antiinflammatory activity against carrageenan-induced hind paw oedema in mouse assessed as swelling thickness at 100 mg/kg, po after 180 mins; format: functional; in short: as §2
Mus musculus [21] = assay: Analgesic activity in mouse assessed as inhibition of acetic acid induced-abdominal writhing at 200 mg/kg, ip by Koster test; format: functional; conditions: Abdomen, route intraperitoneal

Compound	inhibition in vivo at 100 mg/kg (Mus musculus [1]) [%]	MIC (Staphylococcus aureus) [µg/mL]	MIC (Escherichia coli) [µg/mL]	Activity (Mus musculus [2]) [%]	inhibition in vivo at 100 mg/kg (Mus musculus [3]) [%]	MIC (Pichia kudriavzevii) [µg/mL]	Activity (Mus musculus [4])	MIC (Pseudomonas aeruginosa) [µg/mL]	inhibition in vivo at 200 mg/kg (Mus musculus [5]) [%]	Activity (Mus musculus [6]) [%]	Activity (Mus musculus [7]) [%]	MIC (Candida parapsilosis) [µg/mL]	MIC (Enterococcus faecalis) [µg/mL]	Activity (Mus musculus [9]) [%]	MIC (Candida albicans) [µg/mL]	inhibition in vivo at 100 mg/kg (Mus musculus [11]) [%]	inhibition in vivo at 200 mg/kg (Mus musculus [12]) [%]	inhibition in vivo at 100 mg/kg (Mus musculus [14]) [%]	inhibition in vivo at 200 mg/kg (Mus musculus [16]) [%]	inhibition in vivo at 200 mg/kg (Mus musculus [19]) [%]	also measured
Cc1ccc2oc(=O)n(CC(=O)N/N=C/c3ccc(Br)cc3)c2c1	20.3	> 512	> 512	83	43.7	256 (≈ 659 µM)	Toxic	> 512	46.9	92	95.9	128 (≈ 330 µM)	> 512	94.6	64 (≈ 165 µM)	72.6	11.1	44.4	–	–	inhibition in vivo at 50 mg/kg (Mus musculus [8]): 1.9%; inhibition in vivo at 100 mg/kg (Mus musculus [10]): 19.1%; Activity (Mus musculus [13]): 84.4%
Cc1ccc2oc(=O)n(Cc3n[nH]c(=S)n3C)c2c1	2.2	> 512	512 (≈ 1850 µM)	97.8	11.8	512 (≈ 1850 µM)	Not toxic	512 (≈ 1850 µM)	38.6	–	120.7	256 (≈ 926 µM)	> 512	85.1	512 (≈ 1850 µM)	49.6	15.8	79.8	42	–	Activity (Mus musculus [15]): 67.5%; inhibition in vivo at 100 mg/kg (Mus musculus [10]): 27.4%; inhibition in vivo at 100 mg/kg (Mus musculus [17]): 14.8%; Activity (Mus musculus [13]): 79.1%
CNc1nnc(Cn2c(=O)oc3ccc(C)cc32)s1	54.3	512 (≈ 1850 µM)	512 (≈ 1850 µM)	96	21.4	256 (≈ 926 µM)	–	512 (≈ 1850 µM)	46.9	110.4	106.8	256 (≈ 926 µM)	512 (≈ 1850 µM)	101.3	256 (≈ 926 µM)	73.8	33.3	62.7	63.5	14.5	Activity (Mus musculus [18]): 106.7%; Activity (Mus musculus [15]): 66%
Cc1ccc2oc(=O)n(CC(=O)NNC(=S)Nc3ccccc3)c2c1	23.9	256 (≈ 718 µM)	256 (≈ 718 µM)	153.3	31.3	256 (≈ 718 µM)	Not toxic	256 (≈ 718 µM)	53.4	92	162.6	128 (≈ 359 µM)	512 (≈ 1440 µM)	140.9	256 (≈ 718 µM)	55.6	30.5	79.8	40.3	34.1	Activity (Mus musculus [18]): 79.2%
CCn1c(Cn2c(=O)oc3ccc(C)cc32)n[nH]c1=S	36.2	512 (≈ 1760 µM)	512 (≈ 1760 µM)	146.7	–	256 (≈ 882 µM)	Not toxic	256 (≈ 882 µM)	31.8	117.6	147.3	256 (≈ 882 µM)	512 (≈ 1760 µM)	91.1	512 (≈ 1760 µM)	43.5	25.9	57.1	56.5	19.7	Activity (Mus musculus [20]): 95.9%; Activity (Mus musculus [18]): 87.1%; Activity (Mus musculus [15]): 82.9%
COc1ccc(/C=N/NC(=O)Cn2c(=O)oc3ccc(C)cc32)cc1	27.5	256 (≈ 754 µM)	512 (≈ 1510 µM)	87.2	–	128 (≈ 377 µM)	Toxic	256 (≈ 754 µM)	65.2	95.4	108.8	512 (≈ 1510 µM)	128 (≈ 377 µM)	82.3	128 (≈ 377 µM)	65.7	38.3	82.4	87.9	–	Activity (Mus musculus [20]): 100.8%; inhibition in vivo at 50 mg/kg (Mus musculus [8]): 19.5%; inhibition in vivo at 100 mg/kg (Mus musculus [10]): 17.5%; Activity (Mus musculus [13]): 86.2%
CCNc1nnc(Cn2c(=O)oc3ccc(C)cc32)s1	25.4	512 (≈ 1760 µM)	512 (≈ 1760 µM)	94	33.8	512 (≈ 1760 µM)	–	512 (≈ 1760 µM)	71.3	–	102.8	256 (≈ 882 µM)	> 512	90.1	512 (≈ 1760 µM)	68.5	45.4	84.8	85.3	11.1	inhibition in vivo at 50 mg/kg (Mus musculus [8]): 7.9%; inhibition in vivo at 100 mg/kg (Mus musculus [17]): 7.1%
CC(=O)Oc1ccccc1C(=O)O [ASPIRIN]	–	–	–	–	–	–	–	–	–	–	–	–	–	–	–	–	–	–	–	–	inhibition in vivo at 200 mg/kg (Mus musculus [21]): 65.7%
